Test results from ChEMBL document CHEMBL1158058, “Cardenolide glycosides from Pergularia tomentosa and their proapoptotic activity in Kaposi's sarcoma cells” (2006).
Active and inactive are the calls of the source. The calls are words filed in the database; no cut-off is given here.

Tests used:
[1] = Induction of apoptosis in human KS cells assessed as DNA fragmentation at 10 uM […] by FACS relative to control; assay type: functional
Procedure, shortened: (§1)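 KS cells serum-starved 12 h and washed with HBSS-10 mM HEPES. Preincubated 1 h at 37 °C with compound (1 or 10 µM) in DMSO (final <0.1%), washed, then cultured 24 h in 1% FBS medium. Hypodiploid (sub-G1) fraction counted by FACS against control.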

[2] = test system: KS; experiment: Cytotoxicity against human KS cells after 24 hrs by XTT assay; assay type: functional, cell-based
Procedure, shortened: (§2)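 KS cells (from HIV-1 patients, spontaneously immortalized) seeded at 5 × 10^3 cells/well and left to attach 24 h. Washed in HBSS-10 mM Hepes, serum-starved 12 h, then exposed at 37 °C for 24 h in fresh serum-free medium to a range of concentrations (DMSO vehicle). Washed, then cell number by XTT (OD 490 nm) and Coulter counter. At least three independent experiments in duplicate, mean ± SEM.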

[3] = test system: KS; experiment: Cytotoxicity against human KS cells after 24 hrs by coulter counter; assay type: functional, cell-based; procedure, shortened: as §2
[4] = test system: KS; experiment: Induction of apoptosis in human KS cells assessed as caspase 3 activity at 10 uM by DEVD-AFC fluorimetric assay; assay type: functional, cell-based
Procedure, shortened: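 KS cells handled as in the treatment protocol (12 h starvation, 1 h 37 °C exposure at 10 µM in DMSO, 24 h further culture in 1% FBS). Lysates incubated with the caspase-3 substrate DEVD-AFC. Fluorescence read as fold over untreated. Three independent experiments in duplicate (n = 6), mean ± SEM.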

[5] = test system: KS; experiment: Cytotoxicity against human KS cells at >1 uM after 24 hrs; assay type: functional, cell-based
[6] = test system: KS; experiment: Effect on human KS cell survival assessed as cell detachment at >1 uM by micrograph analysis; assay type: functional, cell-based
[7] = Induction of apoptosis in human KS cells assessed as DNA fragmentation at 1 uM […] by FACS relative to control; assay type: functional; procedure, shortened: as §1

SMILES | Activity [1] | Activity [2] | Activity [3] | Activity [4] | Activity [5] | Activity [6] | Activity [7]
C[C@]12[C@H](O)C[C@H]3[C@@H](CC[C@H]4C[C@H]5O[C@@H]6O[C@H](CO)C[C@@H](O)[C@]6(O)O[C@@H]5C[C@@]43CO)[C@@]1(O)CC[C@@H]2C1=CC(=O)OC1 [GHALAKINOSIDE] | 45% | Dose-dependent effect | Dose-dependent effect | Active | Active | – | –
C[C@@H]1C[C@@H](O)[C@]2(O)O[C@@H]3C[C@@]4(CO)[C@@H](CC[C@@H]5[C@@H]4C[C@@H](O)[C@]4(C)[C@@H](C6=CC(=O)OC6)CC[C@]54O)C[C@H]3O[C@@H]2O1 | 45% | Dose-dependent effect | Dose-dependent effect | Active | Active | – | –
C[C@@H]1C[C@@H](O[C@@H]2O[C@H](CO)[C@@H](O)[C@H](O)[C@H]2O)[C@]2(O)O[C@@H]3C[C@@]4(C=O)[C@@H](CC[C@@H]5[C@@H]4CC[C@]4(C)[C@@H](C6=CC(=O)OC6)CC[C@]54O)C[C@H]3O[C@@H]2O1 | 45% | Dose-dependent effect | Dose-dependent effect | Active | Active | Active | 35%
C[C@@H]1C[C@@H](O)[C@]2(O)O[C@@H]3C[C@@]4(C=O)[C@@H](CC[C@@H]5[C@@H]4CC[C@]4(C)[C@@H](C6=CC(=O)OC6)CC[C@]54O)C[C@H]3O[C@@H]2O1 [CALACTIN] | 45% | Dose-dependent effect | Dose-dependent effect | Active | Active | – | –
C[C@]12CC[C@H]3[C@@H](CC[C@H]4C[C@H]5O[C@@H]6O[C@H](CO)C[C@@H](O)[C@]6(O)O[C@@H]5C[C@@]43CO)[C@@]1(O)CC[C@@H]2C1=CC(=O)OC1 | 45% | Dose-dependent effect | Dose-dependent effect | Active | Active | – | –
